# ChEMBL document CHEMBL1155599, “Ancistrolikokines A-C: new 5,8'-coupled naphthylisoquinoline alkaloids from Ancistrocladus likoko” (J Nat Prod, 2000)
# How the values were obtained:
# [1] = Cytotoxicity against rat L6 cells after 72 hrs; assay type: cell-based; conditions: read-out: MIC
# Plasmodium falciparum [2] = assay: Antimalarial activity after 48 hrs against Plasmodium falciparum K1 infected human erythrocytes by [3H]hypoxanthine uptake; assay type: functional, organism-based
# Outline: (§1)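 Modified [3H]hypoxanthine incorporation assay; infected human red blood cells exposed to serial drug dilutions for 48 h at 37 °C under reduced O2/elevated CO2, then [3H]hypoxanthine added and incubated a further 24 h; harvested on glass fiber filters, scintillation counted. IC50 from sigmoidal inhibition curve; duplicates, repeated at least once. NF54 is drug-sensitive, K1 is chloroquine/pyrimethamine-resistant.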
# Plasmodium falciparum [3] = assay: Antimalarial activity after 48 hrs against Plasmodium falciparum NF54 infected human erythrocytes by [3H]hypoxanthine uptake; assay type: functional, organism-based; outline: as §1
SMILES,MCC at 72 h [1] [µg/mL],IC50 (Plasmodium falciparum [2]) [µg/mL],IC50 (Plasmodium falciparum [3]) [µg/mL]
COc1cc(O)c2c(c1-c1ccc(O)c3c(OC)cc(C)cc13)C[C@@H](C)N(C)[C@@H]2C [ANCISTROLIKOKINE A],90,0.14,0.191
COc1cc(O)c(-c2ccc(OC)c3c(O)cc(C)cc23)c2c1[C@H](C)N[C@H](C)C2 [ANCISTROLIKOKINE B],30,0.208,0.538
COc1cc(O)c(-c2ccc(OC)c3c(O)cc(C)cc23)c2c1[C@@H](C)N(C)[C@H](C)C2 [ANCISTROLIKOKINE C],,0.924,6.23
COc1cc(C)cc2c(-c3c(O)cc(O)c4c3C[C@@H](C)N[C@@H]4C)ccc(O)c12 [KORUPENSAMINE A],100,0.072,0.024
